Data reported in ChEMBL document CHEMBL5380787, “Optimized M24B Aminopeptidase Inhibitors for CARD8 Inflammasome Activation” (J Med Chem, 2023).
Activity calls are given as the source filed them. The calls are words filed in the database; no cut-off is given here.

Experiments:
[1] = molecular target: T1, Xaa-Pro dipeptidase (Homo sapiens) (UniProt P12955); assay: Inhibition of recombinant human PEPD using Ala-Pro as substrate assessed as alanine release by measuring increase in fluorescense signal by fluorescence based analysis
T1 sequence (whole entry): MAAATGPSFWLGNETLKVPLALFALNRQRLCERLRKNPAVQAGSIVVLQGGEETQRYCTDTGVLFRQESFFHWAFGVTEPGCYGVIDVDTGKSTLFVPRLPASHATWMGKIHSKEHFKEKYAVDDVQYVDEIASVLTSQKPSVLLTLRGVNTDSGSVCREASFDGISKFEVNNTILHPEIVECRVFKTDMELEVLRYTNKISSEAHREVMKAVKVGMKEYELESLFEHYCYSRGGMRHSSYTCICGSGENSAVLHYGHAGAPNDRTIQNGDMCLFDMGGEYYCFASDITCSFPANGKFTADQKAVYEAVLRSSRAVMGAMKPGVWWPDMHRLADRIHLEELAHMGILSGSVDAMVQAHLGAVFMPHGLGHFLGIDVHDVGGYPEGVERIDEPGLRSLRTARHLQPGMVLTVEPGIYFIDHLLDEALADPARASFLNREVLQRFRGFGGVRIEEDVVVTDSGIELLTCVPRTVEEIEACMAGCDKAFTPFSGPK

Xaa-Pro aminopeptidase 1 [2] = molecular target: T2, Xaa-Pro aminopeptidase 1 (Homo sapiens, UniProt Q9NQW7); assay: Inhibition of 6-His tagged XPNPEP1 (unknown origin) expressed in Escherichia coli Rosetta DE3 cells using H-Lys(abz)-Pro-Pro-pNA as substrate incubated for 60 mins by fluorescence based analysis
T2 sequence (Q9NQW7 whole entry): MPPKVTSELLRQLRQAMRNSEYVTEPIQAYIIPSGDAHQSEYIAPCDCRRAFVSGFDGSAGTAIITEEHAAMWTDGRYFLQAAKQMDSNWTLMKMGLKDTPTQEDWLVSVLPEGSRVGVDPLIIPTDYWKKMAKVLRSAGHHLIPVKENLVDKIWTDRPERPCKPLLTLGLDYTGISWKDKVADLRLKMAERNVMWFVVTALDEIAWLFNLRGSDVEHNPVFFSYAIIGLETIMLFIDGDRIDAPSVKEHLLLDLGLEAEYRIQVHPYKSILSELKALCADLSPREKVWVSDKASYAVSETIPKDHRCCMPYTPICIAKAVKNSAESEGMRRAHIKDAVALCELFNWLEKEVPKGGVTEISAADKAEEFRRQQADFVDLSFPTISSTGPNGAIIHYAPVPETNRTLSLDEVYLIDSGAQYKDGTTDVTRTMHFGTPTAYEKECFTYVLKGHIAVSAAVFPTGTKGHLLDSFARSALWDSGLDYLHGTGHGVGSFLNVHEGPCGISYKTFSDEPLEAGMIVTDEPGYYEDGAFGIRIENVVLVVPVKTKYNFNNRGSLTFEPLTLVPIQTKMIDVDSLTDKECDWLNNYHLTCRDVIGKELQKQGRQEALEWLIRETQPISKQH
Summary of the method: (§1)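 His6-tagged XPNPEP1 was expressed in E. coli Rosetta DE3 (IPTG, 16 h, 37 °C) and purified on TALON resin. Enzyme at 3.5 nM was exposed to compound, then H-Lys(abz)-Pro-Pro-pNA was added at 100 μM final. Fluorescence (Ex/Em 320/410) was followed for 60 min. Single-point inhibition used 20 μM; IC50 as mean ± SEM of three biological replicates.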

[3] = Stability of the compound in human MV4-11 cells assessed as esterase-mediated hydrolysis by LC-MS analysis; type: ADME, cell-based
Summary of the method: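 Compound was incubated in conditioned medium from MV4;11 cells for 24 h at 37 °C, and LC/MS then measured intact ester remaining and the de-esterified free acid. n = 3, mean ± SEM.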

[4] = Stability of the compound in human MV4-11 cells assessed as esterase-mediated hydrolysis measured after 8 hrs by LC-MS analysis; type: ADME, cell-based; conditions: mv4-11, 8 h
N/TERT-1 = assay: Cytotoxicity against immortalized human N/TERT-1 Keratinocytes expressing human NLRP1 assessed as cell death at 10 uM incubated for 24 hrs by celltiter-glo assay; type: functional, cell-based
Summary of the method: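 N/TERT-1 keratinocytes grown in keratinocyte serum-free medium with penicillin/streptomycin, bovine pituitary extract (25 μg/mL) and EGF (0.2 ng/mL), 37 °C, 5% CO2. Compound added by pintool to 2000 cells/well, 24 h exposure. Viability read by CellTiter-Glo luminescence after 2 min shaking and 10 min at 25 °C. Mean ± SEM of three biological replicates.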

BMDM [5] = assay: Induction of pyroptosis in C57BL/6J mouse BMDM cells expressing NLRP1A and NLRP1B allele 2 assessed as LDH release at 10 uM incubated for 24 hrs; type: functional, cell-based
Summary of the method: (§2)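 Bone marrow from femurs and tibias of 7–12-week-old C57BL/6J mice, red cells lysed. Cells differentiated 6 days at 37 °C in DMEM with 10% FBS and 15–20% L-cell medium, then replated. Exposure 24 h. LDH in supernatant measured relative to a 9% Triton X-100 lysis control. For GSDMD cleavage, cells sonicated in PBS, protein normalized, SDS-PAGE immunoblot.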

RAW264.7 [6] = assay: Induction of pyroptosis in mouse RAW264.7 cells expressing NLRP1B allele 1 assessed as LDH release at 10 uM incubated for 24 hrs; type: functional, cell-based
Summary of the method: (§3)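 RAW264.7 cells in DMEM with L-glutamine and 10% FBS, 5 × 10^5 cells/well, treated 24 h. LDH in supernatant measured relative to a 9% Triton X-100 lysis control. GSDMD cleavage by immunoblot of PBS-sonicated lysates with protein normalized. Mean ± SEM of three biological replicates.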

BMDM [7] = assay: Induction of pyroptosis in C57BL/6J mouse BMDM cells expressing NLRP1A and NLRP1B allele 2 assessed as GSDMD clevage at 10 uM incubated for 24 hrs by immunoblot analysis; type: functional, cell-based; summary of the method: as §2
RAW264.7 [8] = assay: Induction of pyroptosis in mouse RAW264.7 cells expressing NLRP1B allele 1 assessed as GSDMD clevage at 10 uM incubated for 24 hrs by immunoblot analysis; type: functional, cell-based; summary of the method: as §3
HEK-293T [9] = assay: Induction of pyroptosis in human HEK293T cells expressing CASP1 and GSDMD cotransfected with dTAG-CARD8ZUC and CARD8 FIIND S297A assessed as destabilization of DPP9-CARD8 ternary complex by measuring GSDMD clevage at 10 uM incubated for 6 hrs in presence of dTAG13 by immunoblot analysis; type: functional, cell-based
Summary of the method: (§4)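 HEK293T cells stably expressing CASP1 and GSDMD, 1.5 × 10^5 cells/well. 24 h later treated with dTAG-13 (500 nM) plus compound, DMSO as vehicle, for 6 h. Read-outs were supernatant LDH against a lysis control and GSDMD immunoblot.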

HEK-293T [10] = assay: Induction of pyroptosis in human HEK293T cells expressing CASP1 and GSDMD cotransfected with dTAG-CARD8ZUC and CARD8 FIIND S297A assessed as destabilization of DPP9-CARD8 ternary complex by measuring LDH release at 10 uM incubated for 6 hrs in presence of dTAG13; type: functional, cell-based; summary of the method: as §4
THP-1 [11] = assay: Induction of pyroptosis in CARD8 knockout human THP-1 cells harboring dox-inducible […] E274R mutant assessed as cell death by measuring LDH release at 10 uM pretreated with doxycycline for 16 hrs followed by compound addition and measured after 6 hrs; type: functional, cell-based
Summary of the method: (§5)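 CARD8−/− THP-1 cells stably carrying DOX-inducible CARD8 E274R, grown in RPMI 1640 with 10% FBS, 5 × 10^5 cells/well. DOX (100 ng/mL) for 16 h or no DOX, then compound for 6 h. Supernatant LDH measured relative to a Triton X-100 lysis control. GSDMD cleavage by SDS-PAGE immunoblot of protein-normalized lysates.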

THP-1 [12] = assay: Induction of pyroptosis in CARD8 knockout human THP-1 cells harboring dox-inducible […] E274R mutant assessed as GSDMD cleavage at 10 uM pretreated with doxycycline for 16 hrs followed by compound addition and measured after 6 hrs by immunoblot analysis; type: functional, cell-based; summary of the method: as §5
MV4-11 [13] = assay: Cytotoxicity against human MV4-11 cells assessed as reduction in cell viability incubated for 24 hrs by celltiter-glo assay; type: functional, cell-based; conditions: MV4-11, 24 h
Summary of the method: (§6)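 MV4;11 cells (WT or CASP1−/−), grown in RPMI 1640 with 10% FBS at 37 °C, 5% CO2, plated 2000 cells/well, dosed by pintool across 100 μM to 15.2 nM in three-fold steps for 24 h. Viability by CellTiter-Glo luminescence after 2 min shaking and 10 min at 25 °C. IC50 as mean ± SEM of three biological replicates.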

MV4-11 [14] = assay: Cytotoxicity against CASP1 knockout human MV4-11 cells assessed as reduction in cell viability incubated for 24 hrs by celltiter-glo assay; type: functional, cell-based; conditions: MV4-11, 24 h; summary of the method: as §6
OCI-AML2 [15] = assay: Induction of cell death in human OCI-AML2 cells assessed as increase in PI uptake at 6.25 uM incubated for 6 hrs by PI staining based fluorescence analysis; type: functional
Summary of the method: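 PI flux assay. 2 × 10^4 MV4;11 (WT, CARD8−/− or CASP1−/−) or OCI-AML2 cells in RPMI were given compound at 6.25 μM plus PI at 10 μM final. Fluorescence (Ex/Em 535/617 nm) was read every 5 min at 37 °C for 6 h, baseline-corrected to DMSO and normalized to the maximum response. n = 3.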

MV4-11 [16] = assay: Cytotoxicity against human MV4-11 cells assessed as reduction in cell viability at 1 uM incubated for 24 hrs by celltiter-glo assay relative to control; type: functional
Summary of the method: (§7)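 Single-dose viability screen. MV4;11 or OCI-AML2 cells at 2000 cells/well were exposed to 1 μM compound for 24 h. Viability was read by CellTiter-Glo luminescence and expressed as percent inhibition. Values are means of three biological replicates.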

OCI-AML2 [17] = assay: Cytotoxicity against human OCI-AML2 cells assessed as reduction in cell viability at 1 uM incubated for 24 hrs by celltiter-glo assay relative to control; type: functional; summary of the method: as §7
[18] = molecular target: T1, Xaa-Pro dipeptidase (Homo sapiens); assay: Inhibition of recombinant human PEPD using Ala-Pro as substrate assessed as alanine release by measuring increase in fluorescense signal at 1 uM by fluorescence based analysis relative to control
Summary of the method: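 Recombinant human PEPD at 50 nM was incubated with Ala-Pro at 40 μM final and compound. Released alanine was detected by coupled alanine transaminase/pyruvate oxidase conversion to H2O2 and resorufin fluorescence (Ex/Em 535/587 nm) at 25 °C.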

Xaa-Pro aminopeptidase 1 [19] = molecular target: T2, Xaa-Pro aminopeptidase 1; assay: Inhibition of 6-His tagged XPNPEP1 (unknown origin) expressed in Escherichia coli Rosetta DE3 cells using H-Lys(abz)-Pro-Pro-pNA as substrate at 20 uM incubated for 60 mins by fluorescence based analysis relative to control; summary of the method: as §1

For `CC(C)C[C@@H](N)[C@H](O)C(=O)N1CCC[C@H]1C(=O)OC(C)(C)C`, the inhibition [1] was “Active”, the inhibition (Xaa-Pro aminopeptidase 1 [2]) was “Active” and the Stability [3] was “Stable”. For the same compound, the Stability [4] was “Unstable”.
For `CC(C)[C@H](N)C(=O)N1CCC[C@H]1B(O)O`, the Activity (N/TERT-1) was “Active”, the Activity (BMDM [5]) was “Active” and the Activity (RAW264.7 [6]) was “Active”. The Activity (BMDM [7]) was “Active”, the Activity (RAW264.7 [8]) was “Active” and the Activity (HEK-293T [9]) was “Active”. The Activity (HEK-293T [10]) was “Active”, the Activity (THP-1 [11]) was “inactive” and the Activity (THP-1 [12]) was “inactive”.
For `COC(=O)[C@@H](NC(=O)[C@@H]1CCCN1C(=O)[C@@H](O)[C@H](N)CC(C)C)C(C)C`, the IC50 (MV4-11 [13]) was 450 nM, the IC50 (MV4-11 [14]) was greater than 20 µM and the Activity (OCI-AML2 [15]) was “Active”. The Activity (MV4-11 [16]) was 59%, the Activity (OCI-AML2 [17]) was 32% and the inhibition [18] was 42%. For the same compound, the inhibition (Xaa-Pro aminopeptidase 1 [19]) was 65%.
With `CC(C)C[C@@H](N)[C@H](O)C(=O)N1CCC[C@H]1C(=O)OC1CCCC1` the inhibition [1] was “Active”, the inhibition (Xaa-Pro aminopeptidase 1 [2]) was “Active” and the Stability [3] was “Stable”.
